These results are taken from ChEMBL document CHEMBL1121540, “Synthesis and antibacterial activity of new 1-oxa-1-dethiacephalosporins” (1980).

In brackets after ≈: the same amount, converted by molar mass.

Type in all cases: functional
One experiment has as its system Pseudomonas aeruginosa. The experiment in a line: In vitro minimum inhibitory concentration (MIC) against NCTC 10490 strain of Pseudomonas aeruginosa. Summed up:
(§1)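 Agar dilution on heart infusion agar; the MIC is read as the lowest concentration that inhibits growth of the strain.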

Another experiment has as its system Proteus mirabilis. Description: In vitro minimum inhibitory concentration (MIC) against Proteus mirabilis 1. Summed up:
as §1

In the next experiment the test system is Staphylococcus aureus. Description: In vitro minimum inhibitory concentration (MIC) against 209P JC-1 strain of Staphylococcus aureus. Summed up: as §1
The subject of a further experiment is Serratia marcescens. The experiment in a line: In vitro minimum inhibitory concentration (MIC) against Serratia marcescens. A digest of the protocol:
as §1

The next experiment has as its system Bacillus subtilis. Description: In vitro minimum inhibitory concentration (MIC) against ATCC 6633 strain of Bacillus subtilis. A digest of the protocol: as §1
The next experiment relates to Klebsiella pneumoniae. The experiment in a line: In vitro minimum inhibitory concentration (MIC) against Klebsiella pneumonia 12. A digest of the protocol:
as §1

Another experiment concerns Escherichia coli. Description: In vitro minimum inhibitory concentration (MIC) against NIHJ JC-2 strain of Escherichia coli. A digest of the protocol:
as §1

For `CO/N=C(\C(=O)N[C@@H]1C(=O)N2C(C(=O)O)=CCO[C@H]12)c1csc(N)n1`, the minimum inhibitory concentration (MIC) turned out to be 800 µg/mL (≈ 2180 µM) against Pseudomonas aeruginosa; 0.2 µg/mL (≈ 0.544 µM) against Proteus mirabilis; 25 µg/mL (≈ 68.1 µM) in the experiment with Staphylococcus aureus; 100 µg/mL (≈ 272 µM) against Serratia marcescens; 100 µg/mL (≈ 272 µM) in the experiment with Bacillus subtilis; 0.78 µg/mL (≈ 2.12 µM) in the experiment with Klebsiella pneumoniae. For the same molecule, in the experiment on Escherichia coli, the MIC was determined as 0.2 µg/mL (≈ 0.544 µM).
Regarding `C=CCO/N=C(\C(=O)N[C@@H]1C(=O)N2C(C(=O)O)=CCO[C@H]12)c1csc(N)n1`, the MIC in the experiment on Pseudomonas aeruginosa worked out at 50 µg/mL (≈ 127 µM); against Proteus mirabilis, 0.1 µg/mL (≈ 0.254 µM); against Staphylococcus aureus it was 6.25 µg/mL (≈ 15.9 µM); against Serratia marcescens, 100 µg/mL (≈ 254 µM); in the experiment with Bacillus subtilis, 100 µg/mL (≈ 254 µM); in the experiment with Klebsiella pneumoniae it was 1.56 µg/mL (≈ 3.97 µM). This molecule gave a minimal inhibitory concentration (MIC) in the experiment with Escherichia coli of 3.13 µg/mL (≈ 7.96 µM).
Take `C#CCO/N=C(\C(=O)N[C@@H]1C(=O)N2C(C(=O)O)=CCO[C@H]12)c1csc(N)n1`: the MIC against Pseudomonas aeruginosa was 400 µg/mL (≈ 1020 µM); against Proteus mirabilis it was 0.1 µg/mL (≈ 0.256 µM); with Staphylococcus aureus it was 12.5 µg/mL (≈ 31.9 µM); with Serratia marcescens, 100 µg/mL (≈ 256 µM); in the experiment with Bacillus subtilis it was 25 µg/mL (≈ 63.9 µM); with Klebsiella pneumoniae it was 0.2 µg/mL (≈ 0.511 µM). Also, it took 1.56 µg/mL (≈ 3.99 µM) to inhibit growth in the experiment on Escherichia coli (MIC).
In the case of `CO/N=C(/C(=O)N[C@@H]1C(=O)N2C(C(=O)O)=CCO[C@H]12)c1csc(N)n1`, the minimum inhibitory concentration (MIC) in the experiment on Pseudomonas aeruginosa is 800 µg/mL (≈ 2180 µM); against Proteus mirabilis, 3.13 µg/mL (≈ 8.52 µM); against Staphylococcus aureus, 12.5 µg/mL (≈ 34 µM); against Serratia marcescens, 100 µg/mL (≈ 272 µM); against Bacillus subtilis, 100 µg/mL (≈ 272 µM); with Klebsiella pneumoniae, 1.56 µg/mL (≈ 4.25 µM). For the same molecule, 6.25 µg/mL (≈ 17 µM) was the least that counted as inhibitory against Escherichia coli (MIC).
Take `CC(C)O/N=C(\C(=O)N[C@@H]1C(=O)N2C(C(=O)O)=CCO[C@H]12)c1csc(N)n1`: the MIC in the experiment with Pseudomonas aeruginosa came to 12.5 µg/mL (≈ 31.6 µM); in the experiment on Proteus mirabilis, 0.2 µg/mL (≈ 0.506 µM); in the experiment with Staphylococcus aureus it was 12.5 µg/mL (≈ 31.6 µM); against Serratia marcescens, 25 µg/mL (≈ 63.2 µM); against Bacillus subtilis, 50 µg/mL (≈ 126 µM); against Klebsiella pneumoniae, 0.78 µg/mL (≈ 1.97 µM). For the same molecule, it took 0.78 µg/mL (≈ 1.97 µM) to inhibit growth against Escherichia coli (MIC).
As for `CCCCO/N=C(\C(=O)N[C@@H]1C(=O)N2C(C(=O)O)=CCO[C@H]12)c1csc(N)n1`, the minimal inhibitory concentration (MIC) against Pseudomonas aeruginosa came out at 12.5 µg/mL (≈ 30.5 µM); in the experiment on Proteus mirabilis, 0.78 µg/mL (≈ 1.91 µM); against Staphylococcus aureus, 12.5 µg/mL (≈ 30.5 µM); in the experiment with Serratia marcescens it was 100 µg/mL (≈ 244 µM); with Bacillus subtilis, 50 µg/mL (≈ 122 µM); against Klebsiella pneumoniae, 3.13 µg/mL (≈ 7.64 µM). Further, the minimum inhibitory concentration (MIC) in the experiment on Escherichia coli turned out to be 0.78 µg/mL (≈ 1.91 µM).
With `CO/N=C(\C(=O)N[C@@H]1C(=O)N2C(C(=O)O)=CCO[C@H]12)c1ccccc1`, the minimum inhibitory concentration (MIC) in the experiment on Pseudomonas aeruginosa is 800 µg/mL (≈ 2320 µM); against Proteus mirabilis, 6.25 µg/mL (≈ 18.1 µM); against Staphylococcus aureus, 1.56 µg/mL (≈ 4.52 µM); against Serratia marcescens, 100 µg/mL (≈ 290 µM); with Bacillus subtilis it was 25 µg/mL (≈ 72.4 µM); with Klebsiella pneumoniae, 12.5 µg/mL (≈ 36.2 µM). Besides, the minimal inhibitory concentration (MIC) in the experiment with Escherichia coli turned out to be 25 µg/mL (≈ 72.4 µM).
With `CCO/N=C(\C(=O)N[C@@H]1C(=O)N2C(C(=O)O)=CCO[C@H]12)c1csc(N)n1`, the MIC was determined as 3.13 µg/mL (≈ 8.21 µM) in the experiment with Pseudomonas aeruginosa; 0.05 µg/mL (≈ 0.131 µM) against Proteus mirabilis; 6.25 µg/mL (≈ 16.4 µM) in the experiment with Staphylococcus aureus; 12.5 µg/mL (≈ 32.8 µM) in the experiment on Serratia marcescens; 50 µg/mL (≈ 131 µM) in the experiment on Bacillus subtilis; 0.1 µg/mL (≈ 0.262 µM) against Klebsiella pneumoniae. The MIC in the experiment on Escherichia coli is 0.1 µg/mL (≈ 0.262 µM).
For `CO/N=C(\C(=O)N[C@@H]1C(=O)N2C(C(=O)O)=CCO[C@H]12)c1ccco1`, the minimum inhibitory concentration (MIC) with Pseudomonas aeruginosa was 800 µg/mL (≈ 2390 µM); in the experiment with Proteus mirabilis, 0.78 µg/mL (≈ 2.33 µM); against Staphylococcus aureus, 12.5 µg/mL (≈ 37.3 µM); against Serratia marcescens, 100 µg/mL (≈ 298 µM); in the experiment with Bacillus subtilis, 50 µg/mL (≈ 149 µM); against Klebsiella pneumoniae, 1.56 µg/mL (≈ 4.65 µM). For the same molecule, the minimum inhibitory concentration (MIC) in the experiment on Escherichia coli stood at 6.25 µg/mL (≈ 18.6 µM).
For `CO/N=C(\C(=O)N[C@@H]1C(=O)N2C(C(=O)O)=CCS[C@H]12)c1csc(N)n1` [CEFTIZOXIME], the MIC came out at 25 µg/mL (≈ 65.2 µM) in the experiment on Pseudomonas aeruginosa; 0.025 µg/mL (≈ 0.0652 µM) with Proteus mirabilis; 6.25 µg/mL (≈ 16.3 µM) against Staphylococcus aureus; 50 µg/mL (≈ 130 µM) in the experiment with Serratia marcescens; 25 µg/mL (≈ 65.2 µM) with Bacillus subtilis; 0.05 µg/mL (≈ 0.13 µM) with Klebsiella pneumoniae. In the experiment on Escherichia coli, this molecule came in with a minimal inhibitory concentration (MIC) of 0.05 µg/mL (≈ 0.13 µM).

One may read the MIC as the least concentration at which growth counts as inhibited. The low end stands for inhibition by little substance, the high end for a need for much substance.
